Laboratory results reported in ChEMBL document CHEMBL1158754, “ent-Dioncophylleine A and related dehydrogenated naphthylisoquinoline alkaloids, the first Asian dioncophyllaceae-type alkaloids, from the "new"plant species Ancistrocladus benomensis” (J Nat Prod, 2005).
≈ marks a conversion by molar mass, not a printed value.

How the values were obtained:
Plasmodium falciparum = assay: Antiplasmodial activity against chloroquine and pyrimethamine-resistant Plasmodium falciparum K1 in erythrocytes by [3H]hypoxanthine uptake; format: functional, organism-based
Trypanosoma cruzi = assay: Antitrypanosomal activity against Trypanosoma cruzi in rat L6 cells; format: functional, organism-based
[1] = tested on: Trypanosoma brucei rhodesiense; assay: Antitrypanosomal activity against Trypanosoma brucei rhodesiense; format: functional, organism-based
L6 = assay: Cytotoxicity against rat L6 cells; format: cell-based
Procedure, shortened: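 Rat skeletal myoblast (L-6) line; cytotoxicity values reported in µg/mL.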

Row | Structure (SMILES) | IC50 (Plasmodium falciparum) [µg/mL] | IC50 (Trypanosoma cruzi) [µg/mL] | IC50 [1] [µg/mL] | IC50 (L6) [µg/mL]
1 | COc1cccc2c(-c3ccc4cc(C)nc(C)c4c3O)c(C)cc(OC)c12 | 3.9 (≈ 10.4 µM) | 54 (≈ 145 µM) | 5.6 (≈ 15 µM) | 
2 | COc1ccc(-c2ccc3cc(C)nc(C)c3c2O)c2cc(C)cc(OC)c12 [DIONCOPHYLLEINE D] | 0.5 (≈ 1.34 µM) | 24.3 (≈ 65.1 µM) | 4.7 (≈ 12.6 µM) | 
3 | COc1cc(C)c(-c2ccc3cc(C)nc(C)c3c2O)c2cccc(O)c12 [ENT-DIONCOPHYLLEINE A] | 3.1 (≈ 8.62 µM) | 21.8 (≈ 60.7 µM) | 1.4 (≈ 3.9 µM) | 20.6 (≈ 57.3 µM)
4 | O=C(Cn1ccnc1[N+](=O)[O-])NCc1ccccc1 [BENZNIDAZOLE] |  | 0.55 (≈ 2.11 µM) |  | 
